Here are results for 3 molecules from ChEMBL document CHEMBL5653631, “A Potent and Selective ULK1 Inhibitor Suppresses Autophagy and Sensitizes Cancer Cells to Nutrient Stress” (iScience, 2018).

Structures are written as SMILES.

The target in assay [1] is T1, Serine/threonine-protein kinase TBK1 (Homo sapiens) (UniProt Q9UHD2).
T1 sequence (whole entry): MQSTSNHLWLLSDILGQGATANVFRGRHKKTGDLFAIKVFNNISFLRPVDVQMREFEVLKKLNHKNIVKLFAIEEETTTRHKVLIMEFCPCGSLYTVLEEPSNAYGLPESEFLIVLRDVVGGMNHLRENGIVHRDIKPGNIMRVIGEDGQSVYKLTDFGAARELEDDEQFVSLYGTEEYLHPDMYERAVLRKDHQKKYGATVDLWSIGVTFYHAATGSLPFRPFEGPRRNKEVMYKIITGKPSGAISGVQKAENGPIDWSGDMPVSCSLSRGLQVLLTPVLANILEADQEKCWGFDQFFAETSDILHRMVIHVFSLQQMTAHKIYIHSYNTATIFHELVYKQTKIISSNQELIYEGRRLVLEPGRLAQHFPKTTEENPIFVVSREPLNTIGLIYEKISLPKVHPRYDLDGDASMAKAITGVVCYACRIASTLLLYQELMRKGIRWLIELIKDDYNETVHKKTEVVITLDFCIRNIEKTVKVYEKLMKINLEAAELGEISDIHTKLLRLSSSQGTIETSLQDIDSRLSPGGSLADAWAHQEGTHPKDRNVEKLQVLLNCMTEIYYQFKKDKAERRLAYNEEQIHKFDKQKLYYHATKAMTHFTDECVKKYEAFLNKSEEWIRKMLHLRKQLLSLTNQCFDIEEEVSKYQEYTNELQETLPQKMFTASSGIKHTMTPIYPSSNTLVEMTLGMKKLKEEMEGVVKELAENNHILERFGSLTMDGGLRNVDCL
As to the kind of experiment: Inhibition of human recombinant TBK1 at 40 nM in presence of ATP by radiometric assay relative to control.

In assay [2] the target is Serine/threonine-protein kinase PLK2 (Homo sapiens) (UniProt Q9NYY3). Description: Inhibition of human recombinant PLK2 at 40 nM in presence of ATP by radiometric assay relative to control.
Sequence of Serine/threonine-protein kinase PLK2 (Homo sapiens) (Q9NYY3 whole entry, looked up, the tested form may be a part): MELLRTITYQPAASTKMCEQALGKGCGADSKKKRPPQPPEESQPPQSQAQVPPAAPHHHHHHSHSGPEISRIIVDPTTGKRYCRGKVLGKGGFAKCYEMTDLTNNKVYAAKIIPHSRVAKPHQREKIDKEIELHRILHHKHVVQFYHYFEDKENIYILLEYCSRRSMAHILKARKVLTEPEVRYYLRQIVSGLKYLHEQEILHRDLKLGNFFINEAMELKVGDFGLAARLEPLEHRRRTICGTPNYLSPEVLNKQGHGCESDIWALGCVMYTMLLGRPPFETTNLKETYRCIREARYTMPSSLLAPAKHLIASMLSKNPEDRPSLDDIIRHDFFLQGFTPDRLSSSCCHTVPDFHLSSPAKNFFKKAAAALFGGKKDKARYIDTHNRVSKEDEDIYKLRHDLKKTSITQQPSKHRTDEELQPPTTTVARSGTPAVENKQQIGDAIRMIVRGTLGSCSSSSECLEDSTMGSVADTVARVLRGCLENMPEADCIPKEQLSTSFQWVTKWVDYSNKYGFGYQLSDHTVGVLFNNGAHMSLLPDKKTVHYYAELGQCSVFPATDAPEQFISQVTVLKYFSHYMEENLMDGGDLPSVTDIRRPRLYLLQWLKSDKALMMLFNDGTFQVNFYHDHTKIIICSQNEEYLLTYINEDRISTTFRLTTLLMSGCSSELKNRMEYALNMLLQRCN
The target of assay [3] is LIM domain kinase 1 (Homo sapiens) (UniProt P53667). As to the kind of experiment: Inhibition of human recombinant LIMK1 at 40 nM related to control ULK1.
Sequence of LIM domain kinase 1 (Homo sapiens) (P53667 whole entry, looked up, the tested form may be a part): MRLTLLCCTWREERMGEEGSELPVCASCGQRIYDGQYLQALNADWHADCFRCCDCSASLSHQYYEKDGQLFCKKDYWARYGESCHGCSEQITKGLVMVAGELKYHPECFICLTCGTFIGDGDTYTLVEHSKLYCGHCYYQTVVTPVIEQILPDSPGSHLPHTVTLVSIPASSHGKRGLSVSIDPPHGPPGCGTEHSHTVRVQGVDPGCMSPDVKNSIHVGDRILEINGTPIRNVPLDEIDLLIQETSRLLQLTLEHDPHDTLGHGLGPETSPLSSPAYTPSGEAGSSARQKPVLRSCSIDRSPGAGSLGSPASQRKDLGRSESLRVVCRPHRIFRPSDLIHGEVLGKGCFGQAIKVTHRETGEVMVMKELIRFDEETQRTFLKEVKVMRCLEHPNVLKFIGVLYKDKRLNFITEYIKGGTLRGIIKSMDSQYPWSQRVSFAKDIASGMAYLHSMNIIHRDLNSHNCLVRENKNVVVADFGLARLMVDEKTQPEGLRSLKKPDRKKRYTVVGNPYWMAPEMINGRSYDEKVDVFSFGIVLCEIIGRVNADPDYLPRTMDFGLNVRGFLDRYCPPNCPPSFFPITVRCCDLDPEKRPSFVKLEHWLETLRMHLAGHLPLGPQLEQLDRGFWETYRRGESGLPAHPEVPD
For assay [4], the target named is Glycogen synthase kinase-3 beta (Homo sapiens) (UniProt P49841). As to the kind of experiment: Inhibition of human recombinant GSK3B at 40 nM related to control ULK1.
Sequence of Glycogen synthase kinase-3 beta (Homo sapiens) (P49841 whole entry, looked up): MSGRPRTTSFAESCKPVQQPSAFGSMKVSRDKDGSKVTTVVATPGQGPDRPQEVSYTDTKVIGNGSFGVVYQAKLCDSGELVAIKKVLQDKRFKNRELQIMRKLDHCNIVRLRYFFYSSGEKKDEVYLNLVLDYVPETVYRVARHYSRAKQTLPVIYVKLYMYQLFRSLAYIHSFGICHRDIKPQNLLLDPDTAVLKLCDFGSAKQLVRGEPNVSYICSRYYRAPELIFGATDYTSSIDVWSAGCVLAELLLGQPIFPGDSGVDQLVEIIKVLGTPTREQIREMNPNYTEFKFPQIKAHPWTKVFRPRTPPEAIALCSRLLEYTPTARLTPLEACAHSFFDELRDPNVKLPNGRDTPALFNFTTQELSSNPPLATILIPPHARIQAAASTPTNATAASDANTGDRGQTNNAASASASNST
Assay [5] concerns the target Tyrosine-protein kinase Lck (Homo sapiens) (UniProt P06239). Description: Inhibition of human recombinant LCK at 40 nM in presence of ATP by radiometric assay relative to control.
The target in assay [6] is T2, Testis-specific serine/threonine-protein kinase 3 (Homo sapiens) (UniProt Q96PN8).
T2 sequence (whole entry): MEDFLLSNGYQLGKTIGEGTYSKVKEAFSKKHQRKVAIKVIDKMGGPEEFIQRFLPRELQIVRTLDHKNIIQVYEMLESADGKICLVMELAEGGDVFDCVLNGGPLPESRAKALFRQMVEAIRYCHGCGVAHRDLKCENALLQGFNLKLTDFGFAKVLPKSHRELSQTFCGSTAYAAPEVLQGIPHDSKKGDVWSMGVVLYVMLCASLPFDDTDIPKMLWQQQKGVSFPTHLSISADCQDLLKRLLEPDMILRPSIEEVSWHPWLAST
As to the kind of experiment: Inhibition of human recombinant TSSK3 at 500 nM related to control ULK1.

For assay [7], the target named is T3, Serine/threonine-protein kinase A-Raf (Homo sapiens) (UniProt P10398).
T3 sequence (whole entry): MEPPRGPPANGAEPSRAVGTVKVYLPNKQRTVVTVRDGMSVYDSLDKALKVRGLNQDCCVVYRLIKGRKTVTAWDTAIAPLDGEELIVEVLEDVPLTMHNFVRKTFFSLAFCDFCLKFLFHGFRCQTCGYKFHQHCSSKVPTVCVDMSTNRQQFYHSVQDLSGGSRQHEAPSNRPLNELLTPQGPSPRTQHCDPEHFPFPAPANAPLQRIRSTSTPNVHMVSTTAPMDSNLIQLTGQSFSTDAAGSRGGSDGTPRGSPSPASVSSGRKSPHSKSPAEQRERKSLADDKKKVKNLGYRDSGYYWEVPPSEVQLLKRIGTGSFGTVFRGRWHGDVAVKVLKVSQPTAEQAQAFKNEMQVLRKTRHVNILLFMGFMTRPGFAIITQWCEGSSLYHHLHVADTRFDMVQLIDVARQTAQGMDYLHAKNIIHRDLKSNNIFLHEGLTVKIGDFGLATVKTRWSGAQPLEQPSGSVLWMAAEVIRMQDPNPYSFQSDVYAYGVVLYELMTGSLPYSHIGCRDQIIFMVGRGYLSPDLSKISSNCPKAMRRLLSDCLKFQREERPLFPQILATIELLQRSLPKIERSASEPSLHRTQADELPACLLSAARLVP
Description: Inhibition of human recombinant ARAF at 500 nM in presence of ATP by radiometric assay relative to control. The procedure, abridged:
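Panel of 327 recombinant human kinases, each assayed in vitro by radiometric activity assay in duplicate at a single inhibitor concentration per compound, chosen with reference to its ULK1 inhibition. Activity remaining was expressed as percent of vehicle control, and percent inhibition was calculated as 100 minus percent activity remaining.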

The target of assay [8] is T4, Protein kinase C zeta type (Homo sapiens) (UniProt Q05513).
T4 sequence (whole entry): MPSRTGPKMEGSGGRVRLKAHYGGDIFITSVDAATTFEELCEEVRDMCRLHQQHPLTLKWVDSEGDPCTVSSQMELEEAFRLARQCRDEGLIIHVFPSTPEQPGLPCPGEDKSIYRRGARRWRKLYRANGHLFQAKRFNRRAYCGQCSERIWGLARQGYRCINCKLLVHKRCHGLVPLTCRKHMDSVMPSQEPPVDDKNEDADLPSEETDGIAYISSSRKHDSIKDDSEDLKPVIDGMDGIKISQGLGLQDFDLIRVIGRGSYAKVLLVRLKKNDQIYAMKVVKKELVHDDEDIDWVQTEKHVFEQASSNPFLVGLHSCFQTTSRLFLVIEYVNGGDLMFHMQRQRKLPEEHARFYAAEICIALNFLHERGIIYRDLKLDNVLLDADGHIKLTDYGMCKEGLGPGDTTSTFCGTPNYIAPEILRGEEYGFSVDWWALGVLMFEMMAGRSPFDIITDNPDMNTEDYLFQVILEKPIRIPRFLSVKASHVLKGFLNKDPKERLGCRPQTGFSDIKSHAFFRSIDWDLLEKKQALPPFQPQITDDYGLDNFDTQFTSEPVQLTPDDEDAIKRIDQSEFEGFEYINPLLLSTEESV
Description: Inhibition of human recombinant PKCz at 15 nM related to control ULK1.

Sequence of Tyrosine-protein kinase Lck (Homo sapiens) (P06239 2-509 limits assumed): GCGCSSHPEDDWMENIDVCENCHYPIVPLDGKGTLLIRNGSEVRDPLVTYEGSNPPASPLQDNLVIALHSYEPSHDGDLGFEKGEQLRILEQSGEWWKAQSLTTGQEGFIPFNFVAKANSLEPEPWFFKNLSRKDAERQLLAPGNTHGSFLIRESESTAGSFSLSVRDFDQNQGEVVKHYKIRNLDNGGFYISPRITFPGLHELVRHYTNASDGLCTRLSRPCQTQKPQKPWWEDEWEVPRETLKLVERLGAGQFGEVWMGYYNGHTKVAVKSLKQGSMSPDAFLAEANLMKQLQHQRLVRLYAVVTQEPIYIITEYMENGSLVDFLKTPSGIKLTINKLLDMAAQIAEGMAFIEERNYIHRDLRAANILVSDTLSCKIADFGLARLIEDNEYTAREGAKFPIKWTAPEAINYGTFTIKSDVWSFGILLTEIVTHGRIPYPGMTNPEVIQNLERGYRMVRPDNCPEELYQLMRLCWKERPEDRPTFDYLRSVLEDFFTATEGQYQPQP

Turning to `O=C(N[C@@H](C1CC1)C(F)(F)F)c1cc(-c2cnn3cc(-c4ccc(F)cc4)cnc23)cs1`, the inhibition – broadly, the change of the read-out against control, counted positive when it falls – in assay [1] turned out to be 26%; in assay [2], 3%; in assay [5], 0%. Besides, the figures for the fold change (FC) in assay [3] and in assay [4] were 0.21 and 0, respectively.

On to `CNC(=O)c1ccccc1Oc1nc(Nc2cc(OC)c(OC)c(OC)c2)ncc1Br`, for which the fold change (FC) in assay [6] stood at 0. Moreover, in assay [7], the inhibition is 0%.

On to `CC(C)[C@H](NC(=O)c1cc(-c2cnn3cc(-c4ccc(OCCN5CCCCC5)cc4)cnc23)cs1)C(F)(F)F`, for which, in assay [8], the fold change (FC) amounted to 0.
